# Active and inactive are the calls of the source. How the calls were made is not given here.
# Key:
# K562 = assay: Cytotoxicity against human K562 cells; assay type: functional, cell-based
# HeLa [1] = assay: Cytotoxicity against human HeLa cells; assay type: functional, cell-based
# CCRF-CEM = assay: Cytostatic activity against human CEM cells assessed as inhibition of cell proliferation after 72 hrs by Coulter counter analysis; assay type: functional, cell-based
# Procedure, shortened: (§1)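 Each well received (5–7.5) × 10^4 tumor cells plus compound. L1210 cells grew 48 h and CEM and HeLa cells grew 72 h, at 37 °C in humidified CO2. Cells were then counted electronically, and IC50 was taken as the concentration inhibiting proliferation by 50%.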
# Human respirovirus 3 = assay: Antiviral activity against Parainfluenza virus 3 infected in african green monkey Vero cells assessed as reduction of virus-induced cytopathogenicity at 250 uM; assay type: functional, organism-based
# Procedure, shortened: (§2)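 Confluent monolayers (HEL fibroblasts, Vero, or HeLa cells as listed) were infected with 100 CCID50 of virus in the presence of varying compound concentrations. Virus-induced cytopathicity or plaque formation was scored once cytopathicity was complete in untreated infected controls. EC50 was taken as the concentration reducing cytopathogenicity or plaque formation by 50%.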
# [2] = test system: Respiratory syncytial virus; assay: Antiviral activity against Respiratory syncytial virus long infected in human HeLa cells assessed as reduction of virus-induced cytopathogenicity at 250 uM; assay type: functional, organism-based; procedure, shortened: as §2
# [3] = test system: Vesicular stomatitis virus; assay: Antiviral activity against Vesicular stomatitis virus infected in human HeLa cells assessed as reduction of virus-induced cytopathogenicity at 250 uM; assay type: functional, organism-based
# Procedure, shortened: (§3)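 Confluent cell monolayers were infected with 100 CCID50 of virus while exposed to varying compound concentrations. Cytopathicity was scored once it was complete in untreated infected controls. EC50 was taken as the concentration that reduced virus-induced cytopathogenicity by 50%.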
# L1210 = assay: Cytostatic activity against mouse L1210 cells assessed as inhibition of cell proliferation after 48 hrs by Coulter counter analysis; assay type: functional, cell-based; details: L1210, 48 h; procedure, shortened: as §1
# HeLa [4] = assay: Cytotoxicity against human HeLa cells assessed as alteration of cell morphology up to 100 uM by microscopic analysis; assay type: cell-based
# Procedure, shortened: (§4)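 Uninfected host-cell cultures were exposed to compound and examined by microscopy. Cytotoxicity was expressed as the minimum cytotoxic concentration (MCC) causing a microscopically detectable alteration of normal cell morphology.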
# Human alphaherpesvirus 2 = assay: Antiviral activity against Herpes simplex virus 2 G infected in human HEL cells assessed as reduction of virus-induced cytopathogenicity at 250 uM; assay type: functional, organism-based; details: strain G; procedure, shortened: as §2
# Human alphaherpesvirus 1 [5] = assay: Antiviral activity against Herpes simplex virus 1 KOS infected in human HEL cells assessed as reduction of virus-induced cytopathogenicity at 250 uM; assay type: functional, organism-based; procedure, shortened: as §2
# MDCK = assay: Cytotoxicity against dog MDCK cells assessed as alteration of cell morphology up to 100 uM by microscopic analysis; assay type: cell-based, Canis lupus familiaris; procedure, shortened: as §4
# HeLa [6] = assay: Cytostatic activity against human HeLa cells assessed as inhibition of cell proliferation after 72 hrs by Coulter counter analysis; assay type: functional, cell-based; procedure, shortened: as §1
# Sindbis virus = assay: Antiviral activity against Sindbis virus infected in african green monkey Vero cells assessed as reduction of virus-induced cytopathogenicity at 250 uM; assay type: functional, organism-based; procedure, shortened: as §2
# [7] = test system: Human immunodeficiency virus 1; assay: Antiviral activity against Human immunodeficiency virus 1 3B infected in human CEM cells assessed as reduction of virus-induced giant cell formation at 250 uM after 4 to 5 days; assay type: functional, organism-based; details: CCRF-CEM
# Procedure, shortened: (§5)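 CEM cells at 3 × 10^5 cells/mL were infected with HIV at 100 CCID50 per mL in the presence of compound dilutions. They were held 4–5 days at 37 °C in humidified CO2. Syncytium (giant cell) formation was scored microscopically, and EC50 was taken as the concentration inhibiting giant cell formation by 50%.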
# Influenza A virus [8] = assay: Antiviral activity against Influenza A virus H3N2 infected in dog MDCK cells assessed as reduction of virus-induced cytopathogenicity at 250 uM; assay type: functional, organism-based; procedure, shortened: as §3
# [9] = test system: Human immunodeficiency virus 2; assay: Antiviral activity against Human immunodeficiency virus 2 ROD infected in human CEM cells assessed as reduction of virus-induced giant cell formation at 250 uM after 4 to 5 days; assay type: functional, organism-based; details: CCRF-CEM; procedure, shortened: as §5
# Vero = assay: Cytotoxicity against african green monkey Vero cells assessed as alteration of cell morphology up to 100 uM by microscopic analysis; assay type: cell-based; details: chlorocebus sabaeus; procedure, shortened: as §4
# Feline coronavirus = assay: Antiviral activity against Feline coronavirus infected in cat CRFK cells assessed as reduction of virus-induced cytopathogenicity at 250 uM; assay type: functional, organism-based
# Influenza B virus = assay: Antiviral activity against Influenza B virus infected in dog MDCK cells assessed as reduction of virus-induced cytopathogenicity at 250 uM; assay type: functional, organism-based; procedure, shortened: as §3
# Punta Toro virus = assay: Antiviral activity against Punta Toro virus infected in african green monkey Vero cells assessed as reduction of virus-induced cytopathogenicity at 250 uM; assay type: functional, organism-based; procedure, shortened: as §2
# [10] = test system: Mammalian orthoreovirus 1; assay: Antiviral activity against Reovirus 1 infected in african green monkey Vero cells assessed as reduction of virus-induced cytopathogenicity at 250 uM; assay type: functional, organism-based; procedure, shortened: as §2
# [11] = test system: Vesicular stomatitis virus; assay: Antiviral activity against Vesicular stomatitis virus infected in human HEL cells assessed as reduction of virus-induced cytopathogenicity at 250 uM; assay type: functional, organism-based; procedure, shortened: as §3
# Felid alphaherpesvirus 1 = assay: Antiviral activity against Feline herpes virus infected in cat CRFK cells assessed as reduction of virus-induced cytopathogenicity at 250 uM; assay type: functional, organism-based
# Coxsackievirus B4 = assay: Antiviral activity against Coxsackievirus B4 infected in african green monkey Vero cells assessed as reduction of virus-induced cytopathogenicity at 250 uM; assay type: functional, organism-based; procedure, shortened: as §2
# [12] = Cytotoxicity against cat CRFK cells assessed as alteration of cell morphology up to 100 uM by microscopic analysis; assay type: cell-based, Felis catus; procedure, shortened: as §4
# Human alphaherpesvirus 1 [13] = assay: Antiviral activity against thymidine kinase-deficient, ACV-resistant Herpes simplex virus 1 KOS infected in human HEL cells assessed as reduction of virus-induced cytopathogenicity at 250 uM; assay type: functional, organism-based; procedure, shortened: as §3
# HEL = assay: Cytotoxicity against human HEL cells assessed as alteration of cell morphology up to 100 uM by microscopic analysis; assay type: cell-based; procedure, shortened: as §4
# Influenza A virus [14] = assay: Antiviral activity against Influenza A virus H1N1 infected in dog MDCK cells assessed as reduction of virus-induced cytopathogenicity at 250 uM; assay type: functional, organism-based; procedure, shortened: as §3
SMILES,IC50 (CCRF-CEM) [µM],inhibition (Human respirovirus 3),inhibition [2],inhibition [3],IC50 (L1210) [µM],Activity (HeLa [4]),inhibition (Human alphaherpesvirus 2),inhibition (Human alphaherpesvirus 1 [5]),Activity (MDCK),IC50 (HeLa [6]) [µM],inhibition (Sindbis virus),inhibition [7],inhibition (Influenza A virus [8]),inhibition [9],Activity (Vero),inhibition (Feline coronavirus),inhibition (Influenza B virus),inhibition (Punta Toro virus),inhibition [10],inhibition [11],further results
CCOP(=O)(OCC)C1CC(c2ccc3ccccc3c2)ON1C (stereo not given),,,,,,,,,,,,,,,,,,,,,IC50 (K562): 90 µM
CCOP(=O)(OCC)C1CC(c2cccc3ccccc23)ON1C (stereo not given),,,,,,,,,,,,,,,,,,,,,IC50 (HeLa [1]): 50 µM
CCOP(=O)(OCC)[C@@H]1C[C@H](C(=O)Nc2ccccc2F)ON1C (racemic),145,inactive,inactive,inactive,130,Non-toxic,inactive,inactive,Non-toxic,177,inactive,inactive,inactive,inactive,Non-toxic,inactive,inactive,inactive,inactive,inactive,inhibition (Felid alphaherpesvirus 1): inactive; inhibition (Coxsackievirus B4): inactive; Activity [12]: Non-toxic; inhibition (Human alphaherpesvirus 1 [13]): inactive; Activity (HEL): Non-toxic; inhibition (Influenza A virus [14]): inactive
CCOP(=O)(OCC)[C@H]1C[C@H](C(=O)Nc2cccc(Br)c2)ON1C (racemic),≥ 250,inactive,inactive,inactive,> 250,Non-toxic,inactive,inactive,Non-toxic,180,inactive,inactive,inactive,inactive,Non-toxic,inactive,inactive,inactive,inactive,inactive,inhibition (Felid alphaherpesvirus 1): inactive; inhibition (Coxsackievirus B4): inactive; Activity [12]: Non-toxic; inhibition (Human alphaherpesvirus 1 [13]): inactive; Activity (HEL): Non-toxic; inhibition (Influenza A virus [14]): inactive
CCOP(=O)(OCC)[C@H]1C[C@H](C(=O)Nc2ccc(Cl)cc2)ON1C (relative stereo),> 250,inactive,inactive,inactive,> 250,Non-toxic,inactive,inactive,Non-toxic,≥ 250,inactive,inactive,inactive,inactive,Non-toxic,inactive,inactive,inactive,inactive,inactive,inhibition (Felid alphaherpesvirus 1): inactive; inhibition (Coxsackievirus B4): inactive; Activity [12]: Non-toxic; inhibition (Human alphaherpesvirus 1 [13]): inactive; Activity (HEL): Non-toxic; inhibition (Influenza A virus [14]): inactive

# Source: ChEMBL document CHEMBL2331506, “Design, synthesis, antiviral and cytostatic evaluation of novel isoxazolidine nucleotide analogues with a carbamoyl linker” (Bioorg Med Chem, 2013)
